Laboratory results: BindingDB's records for doi:10.1021/jm301253y (University of Florida, 2013)

Legend:
[1] = target: Melanocyte-stimulating hormone receptor (Mus musculus, UniProt Q01727); assay: Agonist activity at mouse MC1 receptor expressed in HEK293 cells after 6 hrs by cAMP-based beta-galactosidase reporter gene assay
Procedure, shortened: (§1)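 HEK-293 cells stably expressing the mouse receptor, kept in DMEM with 10% fetal calf serum, transfected with CRE/β-galactosidase reporter. Efficacy is relative to NDP-MSH on the same plate. EC50 is the mean of duplicate wells from three or more independent experiments, fitted by nonlinear least squares.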

Melanocortin receptor 5 = Melanocortin receptor 5 (Mus musculus, UniProt P41149); assay: Agonist activity at mouse MC5 receptor expressed in HEK293 cells after 6 hrs by cAMP-based beta-galactosidase reporter gene assay; procedure, shortened: as §1
Melanocortin receptor 4 = Melanocortin receptor 4 (Mus musculus, UniProt P56450); assay: Agonist activity at mouse MC4 receptor expressed in HEK293 cells after 6 hrs by cAMP-based beta-galactosidase reporter gene assay; procedure, shortened: as §1
Melanocortin receptor 3 = Melanocortin receptor 3 (Mus musculus, UniProt P33033); assay: Agonist activity at mouse MC3 receptor expressed in HEK293 cells after 6 hrs by cAMP-based beta-galactosidase reporter gene assay; procedure, shortened: as §1
Chain of Melanocortin receptor 3 (P33033 whole entry): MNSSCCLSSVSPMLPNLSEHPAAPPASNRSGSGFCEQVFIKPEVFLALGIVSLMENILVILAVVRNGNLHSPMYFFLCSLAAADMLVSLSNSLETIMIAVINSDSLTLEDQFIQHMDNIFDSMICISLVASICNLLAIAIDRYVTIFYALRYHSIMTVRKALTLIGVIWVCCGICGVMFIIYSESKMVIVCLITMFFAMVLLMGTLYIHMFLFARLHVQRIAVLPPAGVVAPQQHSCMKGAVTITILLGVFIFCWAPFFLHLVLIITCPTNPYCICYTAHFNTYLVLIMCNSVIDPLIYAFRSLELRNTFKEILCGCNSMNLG

Chain of Melanocortin receptor 4 (P56450 whole entry): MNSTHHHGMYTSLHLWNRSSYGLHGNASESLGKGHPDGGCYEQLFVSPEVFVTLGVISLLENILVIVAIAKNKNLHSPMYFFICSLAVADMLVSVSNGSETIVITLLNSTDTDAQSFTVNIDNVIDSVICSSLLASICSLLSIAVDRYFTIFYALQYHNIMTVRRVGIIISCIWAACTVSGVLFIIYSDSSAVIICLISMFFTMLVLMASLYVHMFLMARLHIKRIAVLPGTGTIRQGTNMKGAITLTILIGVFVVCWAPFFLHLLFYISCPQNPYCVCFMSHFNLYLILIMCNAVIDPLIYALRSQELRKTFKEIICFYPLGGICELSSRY
Chain of Melanocortin receptor 5 (P41149 whole entry): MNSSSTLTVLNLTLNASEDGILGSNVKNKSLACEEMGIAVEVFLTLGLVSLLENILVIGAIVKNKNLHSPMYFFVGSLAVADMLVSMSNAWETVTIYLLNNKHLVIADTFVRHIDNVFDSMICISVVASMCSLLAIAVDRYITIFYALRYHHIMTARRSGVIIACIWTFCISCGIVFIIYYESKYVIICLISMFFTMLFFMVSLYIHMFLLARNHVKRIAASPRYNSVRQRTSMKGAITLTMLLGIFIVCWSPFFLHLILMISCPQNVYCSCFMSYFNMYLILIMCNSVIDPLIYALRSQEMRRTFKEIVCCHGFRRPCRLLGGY
Chain of Melanocyte-stimulating hormone receptor (Q01727 whole entry): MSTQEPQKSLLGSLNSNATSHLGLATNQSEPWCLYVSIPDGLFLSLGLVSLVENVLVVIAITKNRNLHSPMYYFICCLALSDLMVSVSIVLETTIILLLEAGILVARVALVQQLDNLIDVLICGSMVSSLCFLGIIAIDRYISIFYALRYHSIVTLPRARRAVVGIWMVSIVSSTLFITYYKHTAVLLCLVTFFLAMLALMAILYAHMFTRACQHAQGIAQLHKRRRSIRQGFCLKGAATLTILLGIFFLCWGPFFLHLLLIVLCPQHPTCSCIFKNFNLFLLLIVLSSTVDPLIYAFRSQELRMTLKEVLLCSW

C[C@@H]1NC(=O)[C@H](CC(N)=O)NC(=O)[C@@H](Cc2c[nH]c3ccccc23)[C@]23CCCN2C(=O)[C@@H](CSCC3=O)NC(=O)[C@@H](Cc2ccccc2)NC(=O)[C@H](Cc2cnc[nH]2)NC(=O)[C@@H](NC(=O)[C@@H](N)Cc2ccc(O)cc2)CSSC[C@@H](C(=O)N[C@@H](Cc2ccc(O)cc2)C(N)=O)NC(=O)[C@H](Cc2ccccc2)NC1=O
EC50 [1]: 16 nM | EC50 (Melanocortin receptor 5): 630 nM | EC50 (Melanocortin receptor 4): 1270 nM | EC50 (Melanocortin receptor 3): 7120 nM
